Publication PMC2984665 (Phytochemistry, 2010)
pIC50: −log10 of the molar value.

Legend:
[1] = stability of the isolated pure compounds on storage; assay type: physicochemical; conditions: pure isolated compound; decomposition followed by discoloration and LC-MS
[2] = target: serine protease chymotrypsin (Bos taurus, UniProt P00766); assay: chymotrypsin chemiluminescent assay with and without detergent; assay type: biochemical; conditions: read-out: IC50, inhibition of chymotrypsin; without detergent
Procedure, shortened: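 Serine protease chymotrypsin, standard chemiluminescent read-out. Each test compound run in parallel without detergent and with 0.01% (v/v) Triton added, to screen for aggregation-based inhibition; IC50 derived under each condition.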

Row | Substance | stability after isolation in pure form [1] | pIC50 [2]
1 | Sebestenoid A [Compound 1] | stable | –
2 | Sebestenoid B [Compound 2] | decomposed rapidly | –
3 | Sebestenoid C [Compound 3] | stable | 4.48
4 | Sebestenoid D [Compound 4] | decomposed rapidly | 4.57
